SMILES strings stand for the structures. Converted amounts (≈) assume the structure as drawn.

Common to all, as to assay type: functional
In experiment [1] the test system is Staphylococcus aureus. Nature of the experiment: In vitro inhibitory activity against Staphylococcus aureus (EryRi 011GO25i). In a few lines: (§1)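 Two-fold agar dilution on Mueller-Hinton agar (pH 7.4). Inoculum from overnight plate cultures suspended in Mueller-Hinton broth, adjusted to 10^9 CFU/mL, diluted 1:200 and spotted by multipoint inoculator at about 10^4 CFU/spot. Plates incubated 37 °C for 20 h. MIC taken as lowest concentration with no visible growth.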

Experiment [2] deals with Streptococcus pneumoniae. Nature of the experiment: In vitro inhibitory activity against Streptococcus pneumoniae (EryRc 030SJ1). In a few lines:
as §1

For experiment [3], the system named is Streptococcus pneumoniae. Nature of the experiment: In vitro inhibitory activity against Streptococcus pneumoniae (032UC1). Put shortly:
as §1

Experiment [4] concerns Streptococcus pneumoniae. Nature of the experiment: In vitro inhibitory activity against Streptococcus pneumoniae (EryRi 030SJ5i). In a few lines:
as §1

Experiment [5] concerns Staphylococcus aureus. Briefly: In vitro inhibitory activity against Staphylococcus aureus (EryRc 011CB20). In a few lines: as §1
Experiment [6] concerns Streptococcus pyogenes. Briefly: In vitro inhibitory activity against Streptococcus pyogenes (02A1UC1). In a few lines: as §1
The subject of experiment [7] is Haemophilus influenzae. Nature of the experiment: In vitro inhibitory activity against Haemophilus influenzae (351CB12). In a few lines: as §1
The subject of experiment [8] is Escherichia coli. Briefly: In vitro inhibitory activity against Escherichia coli (250 UC5). In a few lines:
as §1

For experiment [9], the system named is Staphylococcus epidermidis. Nature of the experiment: In vitro inhibitory activity against Staphylococcus epidermidis (EryRi 012GO11i). Put shortly:
as §1

Experiment [10] has as its system Haemophilus influenzae. Briefly: In vitro inhibitory activity against Haemophilus influenzae (351HT3). Put shortly: as §1
Experiment [11] deals with Staphylococcus aureus. Nature of the experiment: In vitro inhibitory activity against Staphylococcus aureus (011UC4). Put shortly:
as §1

As for `CC[C@H]1OC(=O)[C@H](C)C(=O)[C@H](C)[C@@H](O[C@@H]2O[C@H](C)C[C@H](N(C)C)[C@H]2O)[C@](C)(OC)C[C@@H](C)/C(=N\OCCN2CCCCC2)[C@H](C)[C@@H](O)[C@]1(C)O`, the MIC in [1] is 2.5 µg/mL (≈ 3.5 µM); in experiment [2], 20 µg/mL (≈ 28 µM); in experiment [3], 10 µg/mL (≈ 14 µM); in experiment [4], 40 µg/mL (≈ 56 µM); in experiment [5], 40 µg/mL (≈ 56 µM); in experiment [6] it was 0.15 µg/mL (≈ 0.21 µM). For the same compound, the MIC is 20 µg/mL (≈ 28 µM) in experiment [7]; 40 µg/mL (≈ 56 µM) in experiment [8]; 0.6 µg/mL (≈ 0.84 µM) in experiment [9]; 40 µg/mL (≈ 56 µM) in experiment [10]; 0.6 µg/mL (≈ 0.84 µM) in experiment [11].

With `CC[C@H]1OC(=O)[C@H](C)C(=O)[C@H](C)[C@@H](O[C@@H]2O[C@H](C)C[C@H](N(C)C)[C@H]2O)[C@](C)(OC)C[C@@H](C)C(=O)[C@H](C)[C@H]2NC(=O)O[C@@]21C`, the MIC in experiment [1] turned out to be 0.6 µg/mL (≈ 0.979 µM); in experiment [2] it was 5 µg/mL (≈ 8.16 µM); in experiment [3], 0.02 µg/mL (≈ 0.0326 µM); in experiment [4] it was 2.5 µg/mL (≈ 4.08 µM); in [5], 40 µg/mL (≈ 65.3 µM); in experiment [6] it was 0.04 µg/mL (≈ 0.0653 µM). Also, the MIC in [7] stood at 5 µg/mL (≈ 8.16 µM); in experiment [8], 40 µg/mL (≈ 65.3 µM); in [9], 10 µg/mL (≈ 16.3 µM); in experiment [10], 5 µg/mL (≈ 8.16 µM); in experiment [11], 0.6 µg/mL (≈ 0.979 µM).

Consider `CC[C@H]1OC(=O)[C@H](C)C(=O)[C@H](C)[C@@H](O[C@@H]2O[C@H](C)C[C@H](N(C)C)[C@H]2O)[C@](C)(OC)C[C@@H](C)/C(=N\O[C@@H]2CCCN(Cc3ccc(-c4ccccc4)cc3)C2)[C@H](C)[C@@H](O)[C@]1(C)O`, for which the MIC in [1] stood at 0.3 µg/mL (≈ 0.352 µM); in experiment [2], 5 µg/mL (≈ 5.87 µM); in experiment [3] it was 0.3 µg/mL (≈ 0.352 µM); in experiment [4] it was 0.3 µg/mL (≈ 0.352 µM); in experiment [5], 20 µg/mL (≈ 23.5 µM); in [6] it was 0.04 µg/mL (≈ 0.0469 µM). The MIC in experiment [7] was determined as 10 µg/mL (≈ 11.7 µM); in experiment [8] it was 40 µg/mL (≈ 46.9 µM); in experiment [9], 0.6 µg/mL (≈ 0.704 µM); in experiment [10] it was 40 µg/mL (≈ 46.9 µM); in experiment [11], 0.6 µg/mL (≈ 0.704 µM).

Regarding `CC[C@H]1OC(=O)[C@H](C)C(=O)[C@H](C)[C@@H](O[C@@H]2O[C@H](C)C[C@H](N(C)C)[C@H]2O)[C@](C)(OC)C[C@@H](C)/C(=N\OCc2c(C)cc(C)cc2C)[C@H](C)[C@@H](O)[C@]1(C)O`, the MIC worked out at 0.6 µg/mL (≈ 0.816 µM) in [1]; 5 µg/mL (≈ 6.8 µM) in experiment [2]; 0.04 µg/mL (≈ 0.0544 µM) in experiment [3]; 5 µg/mL (≈ 6.8 µM) in [4]; 10 µg/mL (≈ 13.6 µM) in [5]; 0.3 µg/mL (≈ 0.408 µM) in [6]. For the same compound, the MIC in experiment [7] is 40 µg/mL (≈ 54.4 µM); in experiment [8], 40 µg/mL (≈ 54.4 µM); in [9], 0.6 µg/mL (≈ 0.816 µM); in [10], 40 µg/mL (≈ 54.4 µM); in experiment [11], 0.3 µg/mL (≈ 0.408 µM).

With `CC[C@H]1OC(=O)[C@H](C)C(=O)[C@H](C)[C@@H](O[C@@H]2O[C@H](C)C[C@H](N(C)C)[C@H]2O)[C@](C)(OC)C[C@@H](C)/C(=N\OC2CCNC2)[C@H](C)[C@@H](O)[C@]1(C)O` (stereo partly drawn), the MIC in experiment [1] came to 5 µg/mL (≈ 7.44 µM); in [2] it was 10 µg/mL (≈ 14.9 µM); in experiment [3], 0.02 µg/mL (≈ 0.0298 µM); in experiment [4] it was 40 µg/mL (≈ 59.5 µM); in [5], 40 µg/mL (≈ 59.5 µM); in [6] it was 0.04 µg/mL (≈ 0.0595 µM). For the same compound, the MIC in experiment [7] was 5 µg/mL (≈ 7.44 µM); in experiment [8] it was 40 µg/mL (≈ 59.5 µM); in experiment [9] it was 6 µg/mL (≈ 8.93 µM); in experiment [10] it was 10 µg/mL (≈ 14.9 µM); in experiment [11], 0.15 µg/mL (≈ 0.223 µM).

With `C#CCNCCO/N=C1\[C@H](C)C[C@@](C)(OC)[C@H](O[C@@H]2O[C@H](C)C[C@H](N(C)C)[C@H]2O)[C@@H](C)C(=O)[C@@H](C)C(=O)O[C@H](CC)[C@@](C)(O)[C@H](O)[C@H]1C`, the MIC in experiment [1] came out at 5 µg/mL (≈ 7.31 µM); in [2] it was 5 µg/mL (≈ 7.31 µM); in experiment [3], 2.5 µg/mL (≈ 3.66 µM); in experiment [4] it was 40 µg/mL (≈ 58.5 µM); in [5], 40 µg/mL (≈ 58.5 µM); in experiment [6], 0.08 µg/mL (≈ 0.117 µM). In addition, the MIC came out at 10 µg/mL (≈ 14.6 µM) in [7]; 40 µg/mL (≈ 58.5 µM) in [8]; 0.3 µg/mL (≈ 0.439 µM) in experiment [9]; 20 µg/mL (≈ 29.2 µM) in experiment [10]; 0.3 µg/mL (≈ 0.439 µM) in [11].

With `CC[C@H]1OC(=O)[C@H](C)C(=O)[C@H](C)[C@@H](O[C@@H]2O[C@H](C)C[C@H](N(C)C)[C@H]2O)[C@](C)(OC)C[C@@H](C)C(=O)[C@H](C)[C@H]2N(N)C(=O)O[C@]12C`, the MIC was 1.2 µg/mL (≈ 1.91 µM) in experiment [1]; 40 µg/mL (≈ 63.7 µM) in experiment [2]; 0.08 µg/mL (≈ 0.127 µM) in experiment [3]; 40 µg/mL (≈ 63.7 µM) in experiment [4]; 40 µg/mL (≈ 63.7 µM) in experiment [5]; 0.15 µg/mL (≈ 0.239 µM) in experiment [6]. The MIC in experiment [7] is 10 µg/mL (≈ 15.9 µM); in experiment [8] it was 40 µg/mL (≈ 63.7 µM); in [9], 1.2 µg/mL (≈ 1.91 µM); in experiment [10], 10 µg/mL (≈ 15.9 µM); in experiment [11] it was 1.2 µg/mL (≈ 1.91 µM).

With `CC[C@H]1OC(=O)[C@H](C)C(=O)[C@H](C)[C@@H](O[C@@H]2O[C@H](C)C[C@H](N(C)C)[C@H]2O)[C@](C)(OC)C[C@@H](C)/C(=N\OC[C@@H](N)C(=O)[O-])[C@H](C)[C@@H](O)[C@]1(C)O.[K+]`, the MIC in [1], in experiment [2], in experiment [3], in experiment [4], in experiment [5] and in experiment [6] was 40 µg/mL each time. Moreover, the MIC in experiment [7], in [8], in experiment [9], in experiment [10] and in experiment [11] was 40 µg/mL throughout.

(Values after ChEMBL document CHEMBL1131139, “Synthesis and antibacterial activity of ketolides (6-O-methyl-3-oxoerythromycin derivatives): a new class of antibacterials highly potent against macrolide-resistant and -susceptible respiratory pathogens” (1998).)
